Experimental data gathered from unrelated publications.
Protocols differ between the studies behind these lines.
Target: Receptor-interacting serine/threonine-protein kinase 4 (RIPK4, Homo sapiens, UniProt P57078)
Sequence (P57078 1-832, as in one of the studies): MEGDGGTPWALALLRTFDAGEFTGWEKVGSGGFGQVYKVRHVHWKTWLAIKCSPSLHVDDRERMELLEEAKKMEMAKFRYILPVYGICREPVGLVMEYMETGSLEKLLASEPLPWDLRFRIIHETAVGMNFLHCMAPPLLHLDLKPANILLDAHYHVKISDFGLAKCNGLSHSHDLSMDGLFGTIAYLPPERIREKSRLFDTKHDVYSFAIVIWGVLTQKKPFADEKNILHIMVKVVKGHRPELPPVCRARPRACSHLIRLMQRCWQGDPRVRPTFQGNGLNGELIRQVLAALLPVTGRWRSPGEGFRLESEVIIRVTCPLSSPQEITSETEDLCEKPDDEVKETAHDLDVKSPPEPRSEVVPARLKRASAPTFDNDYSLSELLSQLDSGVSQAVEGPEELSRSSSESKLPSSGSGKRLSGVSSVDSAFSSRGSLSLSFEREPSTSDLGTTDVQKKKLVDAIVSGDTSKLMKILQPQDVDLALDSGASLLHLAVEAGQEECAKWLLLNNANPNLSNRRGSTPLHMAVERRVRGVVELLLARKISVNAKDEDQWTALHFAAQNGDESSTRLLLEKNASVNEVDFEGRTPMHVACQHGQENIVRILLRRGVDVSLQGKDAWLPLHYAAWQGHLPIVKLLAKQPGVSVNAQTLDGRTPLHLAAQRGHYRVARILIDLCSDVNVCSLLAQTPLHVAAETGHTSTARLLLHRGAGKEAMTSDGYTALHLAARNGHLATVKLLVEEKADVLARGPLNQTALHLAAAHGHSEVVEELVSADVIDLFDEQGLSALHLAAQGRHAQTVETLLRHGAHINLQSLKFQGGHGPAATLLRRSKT

`CN(C)c1nccc(-c2cnc3ncccn23)n1` has a remaining binding of 71% (binding; 1 µM).
`Cc1c(NC(=O)c2cc(C(N)=O)nc3cc(F)ccc23)c(C(F)(F)F)nn1Cc1ccc(C#N)cc1` gave a remaining binding of 92% (cell-free assay, competition with immobilised ligand; 1 µM).
For `O=C(NCC1CCOCC1)c1n[nH]cc1NC(=O)c1c(F)cccc1F`, the remaining binding was 70% (binding, competition with immobilised ligand; 1 µM).
`O=C(c1ccc(Nc2ncc(Cl)c(-c3cc4ccccc4s3)n2)cc1)N1CCC(N2CCCC2)CC1` gave a remaining binding of 41% (binding, competition with immobilised ligand; 1 µM).
`CN(c1ccnc(CNc2nc(Nc3ccc4c(c3)CC(=O)N4)ncc2C(F)(F)F)n1)S(C)(=O)=O` has a remaining binding of 6% (cell-free assay, competition with immobilised ligand; 1 µM).
With `CNC(=O)[C@@H]1CC[C@@H](n2c(-c3ccc4cnccc4c3)nc3ccc(C(=O)NCc4cccc(C(N)=O)c4)cc32)C1` the remaining binding was 65% (binding, competition with immobilised ligand; 1 µM).
The remaining binding of `CC1CCCN1c1nccc(-c2cnn3ncccc23)n1` (stereo not drawn) is reported as 98% (binding; 1 µM).
For `FC(F)(F)Oc1cccc(-c2cnc3ccc(-c4ccncc4)nn23)c1`, the remaining binding was 69% (binding, competition with immobilised ligand; 5 µM).
For `O=C(NCCCC1CCCCC1)c1ccc(CNC(=O)c2cnn(-c3ccccc3)c2C(F)(F)F)cc1`, the remaining binding was 58% (cell-free assay, competition with immobilised ligand; 0.1 µM).
The remaining binding of `Cc1cnn2ncc(-c3ccnc(N(C)C)n3)c2c1` is reported as 80% (binding; 1 µM).
For `c1cncc(-c2cccc(Nc3nccc(NC4CCCCC4)n3)c2)c1`, the remaining binding was 53% (binding, competition with immobilised ligand; 10 µM).
`CN1CCN(c2cnc3c(C4CCN(C(=O)c5ccc(OC(F)(F)F)cc5N)CC4)ncnc3c2)CC1` has a remaining binding of 100% (cell-free assay, competition with immobilised ligand; 1 µM).
With `N[C@H]1CCN(c2nccc(-c3cnn4ncccc34)n2)C1` the remaining binding was 100% (binding; 1 µM).
`CCN1CCN(Cc2ccc(C(=O)Nc3ccc(C)c(Oc4ccc5c(c4)CC(=O)N5)c3)cc2C(F)(F)F)CC1` gave a remaining binding of 100% (binding, competition with immobilised ligand; 1 µM).
The remaining binding of `O=C(c1ccc(Nc2nccc(-c3cc4ccccc4s3)n2)cc1)N1CCC(N2CCCC2)CC1` is reported as 30% (binding, competition with immobilised ligand; 1 µM).
`CC1=C(C#N)[C@@H](c2ccc3[nH]nc(C)c3c2)C(C#N)=C(c2ccc(Cl)cc2)N1` gave a remaining binding of 71.8% (cell-free assay, competition with immobilised ligand; 1 µM).
`Cc1cnc(Nc2ccc(C(=O)N3CCC(N4CCCC4)CC3)cc2)nc1-c1cc2ccccc2s1` gave a remaining binding of 28% (binding, competition with immobilised ligand; 1 µM).
For `C[C@H]1CCN(c2nccc(-c3cnn4ncccc34)n2)C1`, the remaining binding was 81% (binding; 1 µM).
`CS(=O)(=O)N1CCCC(NC(=O)[C@H](CCC2CCCCC2)NC(=O)c2ccc(CNC(=O)c3cnc4ccccn34)cc2)C1` (stereo partly drawn) gave a remaining binding of 92% (cell-free assay, competition with immobilised ligand; 0.1 µM).
The remaining binding of `Nc1ncc2c(n1)-c1c([nH]c3ccc(C#CC4CC4)cc13)CCCC2` is reported as 100% (binding, competition with immobilised ligand; 1 µM).
For `CN(c1nccc(-c2cnn3ncccc23)n1)C1CC1`, the remaining binding was 100% (binding; 1 µM).
